We go through 48 sequences from the EternaBench riboswitch data.

This series relates to MS2 coat protein. The series is described as follows: apparent Kd, MS2 coat protein; higher = weaker binding; RNA-MaP array; FMN 200 µM where present. The gist of the method: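 The apparent Kd is the median of filtered binding-curve fits, one per cluster, to green signal normalised to red-channel RNA signal and control-cluster median Fmax. The clusters were on Illumina sequencing chips, and stalled E. coli RNA polymerase had transcribed the designs on them. Titration used SNAP-549-labelled MS2 coat protein from 0.7 or 1.5 nM, doubling to 3 µM, without and then with constant ligand, in 100 mM Tris-HCl pH 7.5, 80 mM KCl, 4 mM MgCl2, BSA, DTT, yeast tRNA and Tween-20.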

The mark [1] stands for this setting: designed as: OFF switch for flavin mononucleotide, no ligand.
[2] abbreviates: ligand present: flavin mononucleotide, designed as: OFF switch for flavin mononucleotide.
[3] abbreviates: designed as: ON switch for flavin mononucleotide, no ligand.
The mark [4] stands for this setting: ligand present: flavin mononucleotide, designed as: ON switch for flavin mononucleotide.

What is called apparent Kd is a dissociation constant that holds for the conditions of the assay. As to “UGCUGGCAAGGAUAUACUCGGGAUGCUAGUCGCGCGGUUGCACAUGAGGAUCACCCAUGUAGAAGGUGUCUGUG”, the “apparent Kd” value worked out at 195 nM under setting [1] and 160 nM under setting [2].
As to “GUGUACAGAGGAUAUACUGGAGCAUGGAAACAUGCAACUUCACAUGAGGAUCACCCAUGUAGAAGGCUGUACAC”, the “apparent Kd” value is, setting by setting: under setting [1], 17.6 nM; under setting [2], 68.4 nM.
For the sequence “GUAUGGAGUACAGGAUAUGUAAGUUUUAAGUGUAUUGGUUAUUACUUAAUUACAGAAGGGUAUUACAUGAGGAUCACCCAUGUA”, the “apparent Kd” value reads like this: under setting [3], 12.8 nM; under setting [4], 9.5 nM.
Regarding “UUGGACGUCGUAGUAUAUGUAGGAUAUUCCUACAUGAGGAUCACCCAUGUUGACAUGGAAGAAGGACAGAAGGACGAUGUCCAU”, the “apparent Kd” value under setting [3] came out at 144 nM and the “apparent Kd” value under setting [4] was found to be 6.12 nM.
Consider “UUAGAACAUGAGGAUCACCCAUGUGAGGAUAUGCAAUACUAAUAUUAAGAUAAUUAUAGCAGAAGGCACGUAGU”, for which the “apparent Kd” value worked out at 34.3 nM under setting [1] and 47.7 nM under setting [2].
Consider “CGUAACUGCAUAGGAUAUUGAUACAUGAGGAUCACCCAUGUUUUUCGGAUUAGAUAUAUACUUAGCAAGAAGGAUGGAGUUACG”, for which the “apparent Kd” value runs as follows: under setting [3], 9.58 nM; under setting [4], 6.57 nM.
In the case of “GGGCCCGGAGGAUAUACAUGAGGAUCACCCAUGUAGGGCUCGGGUAUUUCUGGGUCUUGUAGAAGGCCGGGCCC”, the “apparent Kd” value came out at 16 nM under setting [1] and 22.8 nM under setting [2].
As for “ACUGUGCAUUAGAAGGGUGCGCGGCAAUCGCGCACAGGAUAUGAUGACAUGAGGAUCACCCAUGUCUGUGUUACCUGGGUGUCG”, the “apparent Kd” value runs as follows: under setting [1], 19.1 nM; under setting [2], 135 nM.
“UCUCGCUGGCGAGGAUAUCCUGUGCGGUUCCGGCUCGUGUCUGUUACAUGAGGAUCACCCAUGUGGGAGAAGGUGCCUGUGGCU”: the “apparent Kd” value by setting is: under setting [1], 32.7 nM; under setting [2], 32.6 nM.
In the case of “UGAUAACAUGUAGGAUAUCCAGCAUUGACCAUCGGAGAAGGACAUGAGGAUCACCCAUGUACCGAUACAAUGGGAUAACGGAAU”, the “apparent Kd” value came to 15.7 nM under setting [1] and 17.7 nM under setting [2].
In the case of “CGUUAUAACGAGAAGGCUGUCUGCAGUCCAGACGGAGGAUAUCGAGAAGACAUGAGGAUCACCCAUGUACGCUGGUGUCUUCAU”, the “apparent Kd” value came to 25.4 nM under setting [1] and 189 nM under setting [2].
For “AUGUUACAUGAGGAUCACCCAUGUGAGGAUAUGUGUAUCCCUAAAAAAGUGUGGGACCAUAGAAGGCACUUGGA”, in that order: 62.9 nM and 98.1 nM.
On the same counts, the results for “UGCUAGUCAGGAUAUACGAACAUGUCAAAAGACGUGAAGGGACAUGAGGAUCACCCAUGUAGAAGGGACUAGCU” are 38.4 nM and 129 nM.
On to “CACGGAAACGUGAAACGUAGCAUACGAGAAGGCUGAUCCACGACAUGAGGAUCACCCAUGUAGUUAGAGGAUAUUGGAUGCUAC”, for which the “apparent Kd” value runs as follows: under setting [3], 57.7 nM; under setting [4], 12.2 nM.
For “ACCCAACAUGAGGAUCACCCAUGUCAGGAUAUCCAUCUAUACUCGAAAGAGUAUAGAUGGAGAAGGGACAGAGG”, the “apparent Kd” value under setting [1] turned out to be 94.8 nM and the “apparent Kd” value under setting [2] stood at 92.9 nM.
On to “AUCGUUGACUGGACGAGAAUAGGGCAGGAUAUACAUGAGGAUCACCCAUGUGAAGCACGAAAGAGGUAGAAGGGCCCACGUCAU”, for which the “apparent Kd” value under setting [2] was found to be 20.5 nM.
“UUUUUUGUACAAGGAUAUCUAUUAUAUUCACGUCCUACAUGAGGAUCACCCAUGUUAUAUAUUUUAGAGAAGGUGUAUUGUCUG”: the “apparent Kd” value reads like this: under setting [3], 31.7 nM; under setting [4], 35.5 nM.
As to “GUUAUAAAGGUAGGAUAUAGUAUUAUAAUUAAAUUAGAAGGAUCUCACAUGAGGAUCACCCAUGUAAGAGGAUCACCCAUGUAG”, the “apparent Kd” value by setting is: under setting [1], 20.7 nM; under setting [2], 15.9 nM.
Regarding “UUUUAACAUGAGGAUCACCCAUGUGAGGAUAUCGAAAUUUUUAUUAAUAUUAAUAAAACGAGAAGGCACAUUUU”, the “apparent Kd” value worked out at 56 nM under setting [1] and 69.3 nM under setting [2].
Regarding “UAAAAGACUAGCAACUAUCUCCACAUGAGGAUCACCCAUGUCUAGGAUAUGAGCAGCAAAGCUGCUUAGAAGGAGACGCUAGUC”, the “apparent Kd” value under setting [1] is 6.67 nM and the “apparent Kd” value under setting [2] is 6.88 nM.
Take “GUUUUUCCUCAUGUACAUGAGGAACAUGAGGAUCACCCAUGUAGAAGGAAUUCCCUUAAAUUAAGUUAGGAUAUACAUAUAUUU”: the “apparent Kd” value reads like this: under setting [1], 107 nM; under setting [2], 77.4 nM.
For “GGAUAGGACCGAGGAUAUACGUGCUAGAGAUACUAGCAAAAUUUCCUCACAUGAGGAUCACCCAUGUAGAAGGCUGUCCUAUCG”, in that order: 5.78 nM and 12.5 nM.
As to “UUUACAUGAGGAUCACCCAUGUUAAAAUAAUUAAUUAUAAGUGAGGAUAUAUAAAUUAUAAAAUUGUAGAAGGCACUGGGUAUC”, the “apparent Kd” value under setting [3] amounted to 47.9 nM and the “apparent Kd” value under setting [4] was determined as 44.5 nM.
With “AGCUGUGGCCGAGGAUAUCUGUUCCAUAAAACCGAAAUAUAAUCGGACAUGAGGAUCACCCAUGUAGAGAAGGCGGUCUCAGCA”, the “apparent Kd” value runs as follows: under setting [1], 23.9 nM; under setting [2], 26.4 nM.
For “AAUAUGAGCUGGUUUAAAACUCAAACAUGAGGAUCACCCAUGUAGGAUAUCAGCACGAUAAGUGCUGAGAAGGACAUCCAGCUC”, in that order: 15 nM and 18.9 nM.
With “AAGGUGUAAGGAUAUGCUGCUCGUCACUUGCGUGAUGAGUAGCAGAAGGUACAUGAGGAUCACCCAUGUAAAAA”, the “apparent Kd” value turned out to be 27.9 nM under setting [1] and 34.6 nM under setting [2].
Take “CUUGCGCGCUCGCCACUUUUCCCACAUGAGGAUCACCCAUGUCAGGAUAUACGUACCGAAAUGGCGUAGAAGGGACACGGGUUA”: the “apparent Kd” value was 166 nM under setting [1] and 131 nM under setting [2].
Turning to “AUGCAACAUGAGGAUCACCCAUGUGAGGAUAUCGUAUAAUACUGUUGAAAUAUUUAGACGAGAAGGCACACCGU”, the “apparent Kd” value runs as follows: under setting [1], 29.7 nM; under setting [2], 47.3 nM.
For “UAAUAAAACGAUCGGCGAUCCAUACAUGAGGAUCACCCAUGUAGAAGGCACUCUACAAAGUAGAGUGAGGAUAUACGAGAUCGA”, in that order: 7.85 nM and 105 nM.
Consider “GUAACAUGAGGAUCACCCAUGUCGUGCUAGAUGAGUUCUAGUGAGGAUAUACAUGGUAAAUAACUGUAGAAGGUGCUGGGUACA”, for which the “apparent Kd” value was 192 nM under setting [3] and 229 nM under setting [4].
For “CUUCAGUCAGGAUAUGUUAAUCUCGCCACUCCGCGAGCCGGACAGAAGGGACAUGAGGAUCACCCAUGUUAAAC”, the “apparent Kd” value under setting [1] was 29.5 nM and the “apparent Kd” value under setting [2] was 21.9 nM.
As to “CCCACGAAAGUCGAACGAUGUACGAGAAGGACAAUAACAUGACAUGAGGAUCACCCAUGUGCCAUGUAGGAUAUCGUACAUGGG”, the “apparent Kd” value under setting [1] came out at 8.55 nM and the “apparent Kd” value under setting [2] was found to be 8.17 nM.
For “UUUUUAUAACAAGGAUAUACUAAACAUGAGGAUCACCCAUGUAAUAUUAUGAGUGAGAGAGAUAAGUAGAAGGUGUAUUAUUUU”, the “apparent Kd” value by setting is: under setting [1], 100 nM; under setting [2], 137 nM.
In the case of “AAUAUAGAGCUGGAAAUAAAACUCACAUGAGGAUCACCCAUGUAGGAUAUCAGCACGAUAAGUGCUGAGAAGGACAUCCAGCUC”, the “apparent Kd” value runs as follows: under setting [1], 15.2 nM; under setting [2], 15.2 nM.
Consider “CUGCUGGAGCUUUGCUUUAGUCGUACAUGAGGAUCACCCAUGUAGGAUAUGGUGGGCUUUGCUUACUAGAAGGAUAGAGUGGUC”, for which the “apparent Kd” value runs as follows: under setting [1], 49.9 nM; under setting [2], 36.3 nM.
For “UCUAGACAUGAGGAUCACCCAUGUGAGGAUAUGAUGCGAUCGUCGAAAGACGAUAGCAUCAGAAGGCACAAAUG”, in that order: 66.5 nM and 200 nM.
As to “GCGGUUACGGUUGGCACUUAGCGAGAGGAUAUGGAAAACAAGACAUGAGGAUCACCCAUGUACUAUCAGAAGGCUCGAGCACGC”, the “apparent Kd” value runs as follows: under setting [3], 7.76 nM; under setting [4], 5.8 nM.
With “GUCAGACGAGGAUAUAGAUUUAAGUACAUGAGGAUCACCCAUGUACAUAUGUAUUUAGAUUUAGAAGGCGUCUGAC”, the “apparent Kd” value runs as follows: under setting [1], 28.2 nM; under setting [2], 31.6 nM.
For “CUUUCGUGAGGAUAUGUGGCUUCGAUCGUGAGAUCGAAAAUACAGAAGGCACAUGAGGAUCACCCAUGUUCCUC”, the “apparent Kd” value by setting is: under setting [1], 37.8 nM; under setting [2], 456 nM.
Regarding “AAUUUACAUGAGGAUCACCCAUGUCAGGAUAUGGUUUUAUUUUUUUCUUUUCUUGAUUCCAGAAGGGACAGUUA”, the “apparent Kd” value is, setting by setting: under setting [1], 114 nM; under setting [2], 63.9 nM.
Consider “UUACGUCCCGUUUACAUGAGGAUCACCCAUGUCGAAAGAGCGGAGGAUAUGCUACCUAGUUGGUAGCAGAAGGUUGCAACGUCG”, for which the “apparent Kd” value runs as follows: under setting [3], 17.7 nM; under setting [4], 28.3 nM.
“AGGGUAUGAACAUGAGGAUCACCCAUGUACCAGGAAACGAAUGAGGAUAUCGAUAGCAAAGCUAUCGAGAAGGCAUGGGACCCU”: the “apparent Kd” value worked out at 318 nM under setting [3] and 62.2 nM under setting [4].
Consider “GGUACUCAAAGAGUACCAAUACGAACAUGAGGAUCACCCAUGUAGGAUAUGCUACUCAAAGAGUAGCAGAAGGACAUGUGCCAU”, for which the “apparent Kd” value runs as follows: under setting [1], 42 nM; under setting [2], 282 nM.
Turning to “CUGAGUAGUCAGGAUAUGUGGUACAAAAGUACUGCAGAAGGGAUUACAUGAGGAUCACCCAUGUUUACUUCAUG”, the “apparent Kd” value under setting [1] stood at 47.4 nM and the “apparent Kd” value under setting [2] turned out to be 242 nM.
Consider “UGUUGUUCAGGAUAUGGUGUGUUAUACAUGAGGAUCACCCAUGUGGGUCCUGAUUUGGCGUCAGAAGGGAAUGUUG”, for which the “apparent Kd” value under setting [1] was 486 nM and the “apparent Kd” value under setting [2] was determined as 406 nM.
“UAUAUAUAGUAAGGAUAUGUAUUUAUUUUAUUAACAGAAGGUACUGACAUGAGGAUCACCCAUGUUUUAGUGUGGGCAUGUAGA”: the “apparent Kd” value reads like this: under setting [1], 103 nM; under setting [2], 146 nM.
Consider “CGCUGCCACGCAGGAUAUGCAUUGGAUUCCAAUGCAGAAGGGCGAUUACAUGAGGAUCACCCAUGUGUUGGCAGUGAAGAAGAG”, for which the “apparent Kd” value runs as follows: under setting [3], 1230 nM; under setting [4], 77.9 nM.
Turning to “AUACUAAAUGAAGGAUAUCUAAGCAUACACCUGAGAGAAGGUCAUUUUUACAUGAGGAUCACCCAUGUUGUGGUUAAUGGGUUA”, the “apparent Kd” value runs as follows: under setting [1], 290 nM; under setting [2], 374 nM.
